Among the data in ChEMBL document CHEMBL3813595, “Discovery of novel 5,6,7,8-tetrahydro[1,2,4]triazolo[4,3-a]pyridine derivatives as γ-secretase modulators (Part 2)” (Bioorg Med Chem, 2016) are chromatographic logD, Drug uptake and concentration values, retold here.

Data set [1] is described as follows: Lipophilicity, logD of compound at pH 7.4 by retention time-based reverse phase chromatographic analysis. The data set is classed as physicochemical. The following applies: buffer.
Data set [2] relates to Cortex. Description: Drug uptake in APP-transgenic Tg2576 mouse cortex at 3 to 6 mg/kg, po administered as multiple dose by LC/MS/MS analysis. Format: ADME, organism-based. The following applies: in vivo.
The nature of data set [3]: Drug uptake in C57BL/6J mouse cortex at 6 mg/kg, po after 3 hrs by LC/MS/MS analysis. Format: ADME, organism-based. To be noted: read-out: Drug uptake. A digest of the protocol:
(§1)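 Male C57BL/6J mice, 9 weeks old, fed, n = 3, given a single oral dose of 6 mg/kg in 0.5% methylcellulose. Plasma and cortex collected at 3 h. Cortex homogenized in saline. Samples deproteinized with MeCN containing an internal standard, then diluted in ammonium formate/acetonitrile with 0.2% formic acid for analysis.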

Data set [4] can be described thus: Drug uptake in C57BL/6J mouse plasma at 6 mg/kg, po after 3 hrs by LC/MS/MS analysis. The data set is classed as ADME, organism-based. A digest of the protocol: as §1
The subject of data set [5] is Plasma. Description: Drug uptake in APP-transgenic Tg2576 mouse plasma at 3 to 6 mg/kg, po administered as multiple dose by LC/MS/MS analysis. The following applies: in vivo. The data set is classed as ADME, organism-based.
For data set [6], the system named is Cortex. Nature of the data set: Drug uptake in APP-transgenic Tg2576 mouse cortex at 3 to 6 mg/kg, po administered as single dose after 18 hrs by LC/MS/MS analysis. The data set is classed as ADME, organism-based. The following applies: in vivo, BLD = below limit of detection.

In general, chromatographic logD refers to a lipophilicity value derived from retention on a column. A low value points to lower lipophilicity.

Compound `COc1cc(-c2nnc3n2CCCC32COc3ccccc3N(CC(F)(F)F)C2=O)ccc1-c1cnc(C)o1` (configuration not stated) returned a chromatographic logD in data set [1] of 2.5.
`COc1cc(-c2nnc3n2CCCC3(Oc2cc(F)c(F)c(F)c2)C(C)(C)O)ccc1-c1cnc(C)o1` (configuration not stated) yielded a chromatographic logD in data set [1] of 3.2.
Same read-out and setting: next, `COc1cc(-c2nnc3n2CCCC32OCc3c(cccc3C(F)(F)F)N(CC(F)(F)F)C2=O)ccc1-c1cnc(C)o1` (configuration not stated): 2.9.
On the same count and under the same terms, in the case of `COc1cc(-c2nnc3n2CCCC32Cc3ccccc3N(CC(F)(F)F)C2=O)ccc1-c1cnc(C)o1` (configuration not stated) it was 2.4; in that of `COc1cc(-c2nnc3n2CCCC3(Oc2ccc(F)c(F)c2)C(C)(C)O)ccc1-c1cnc(C)o1` (configuration not stated), 2.8.
On the same count and under the same terms, in the case of `COc1cc(-c2nnc3n2CCCC3(Cc2ccc(F)c(F)c2)C(N)=O)ccc1-c1cnc(C)o1` (configuration not stated) it was 2.3; in that of `COc1cc(-c2nnc3n2CCCC32OCc3c(Cl)cccc3N(CC(F)(F)F)C2=O)ccc1-c1cnc(C)o1` (configuration not stated), 2.8.
Regarding `COc1cc(-c2nnc3n2CCCC3(CO)Cc2ccc(F)c(F)c2)ccc1-c1cnc(C)o1` (configuration not stated), in data set [1], the chromatographic logD turned out to be 2.5.
Same read-out and setting: in the case of `COc1cc(-c2nnc3n2CCCC3(CNC(C)=O)c2ccc(Cl)c(Cl)c2)ccc1-c1cnc(C)o1` (configuration not stated) it was 3.2.
On the same count and under the same terms, in the case of `COc1cc(-c2nnc3n2CCCC3(CN)c2ccc(Cl)c(Cl)c2)ccc1-c1cnc(C)o1` (configuration not stated) it was 3.1; in that of `COc1cc(-c2nnc3n2CCCC32OCc3ccccc3N(CC(F)(F)F)C2=O)ccc1-c1cnc(C)o1` (configuration not stated), 2.2; in that of `COc1cc(-c2nnc3n2CCCC32C(=O)N(CC(F)(F)F)c3ccccc32)ccc1-c1cnc(C)o1` (configuration not stated), 2.2.
`COc1cc(-c2nnc3n2CCCC3(c2ccc(Cl)c(Cl)c2)C(C)(C)O)ccc1-c1cnc(C)o1` (configuration not stated): in data set [1], the chromatographic logD is 3.7.
Take `COc1cc(-c2nnc3n2CCC[C@]3(Oc2cc(F)c(F)c(F)c2)C(C)(C)O)ccc1-c1cnc(C)o1`: the Drug uptake entry in data set [2] was “Not Active”; in data set [5], “Not Active”; in data set [6], “BLD”. In addition, the concentration at 3 h in data set [3] is 677 ng/g; in data set [4], 3310 ng/mL. Also, the chromatographic logD in data set [1] is 3.2.
Compound `COc1cc(-c2nnc3n2CCC[C@@]3(Oc2cc(F)c(F)c(F)c2)C(C)(C)O)ccc1-c1cnc(C)o1` had a chromatographic logD in data set [1] of 3.2.
`COc1cc(-c2nnc3n2CCCC3(Cc2ccc(F)c(F)c2)C(C)=O)ccc1-c1cnc(C)o1` (configuration not stated) had a chromatographic logD in data set [1] of 2.6.
`COc1cc(-c2nnc3n2CCCC3(OC)c2ccc(Cl)c(Cl)c2)ccc1-c1cnc(C)o1` (configuration not stated) returned a chromatographic logD in data set [1] of 3.7.
Same read-out and setting: next, `COc1cc(-c2nnc3n2CCCC3(c2ccc(F)c(F)c2)C(C)(C)O)ccc1-c1cnc(C)o1` (configuration not stated): 2.9; `COc1cc(-c2nnc3n2CCCC3(O)c2ccc(Cl)c(Cl)c2)ccc1-c1cnc(C)o1` (configuration not stated): 2.9; `COc1cc(-c2nnc3n2CCCC3(Cc2ccc(F)c(F)c2)C(C)(C)O)ccc1-c1cnc(C)o1` (configuration not stated): 3.
In data set [1], `COc1cc(-c2nnc3n2CCCC3(Cc2ccc(F)c(F)c2)C(=O)N(C)CC(F)(F)F)ccc1-c1cnc(C)o1` (configuration not stated) gave a chromatographic logD of 2.9.
On the same count and under the same terms, next, `COc1cc(-c2nnc3n2CCCC3(Cc2ccc(F)c(F)c2)C(=O)NCC(F)(F)F)ccc1-c1cnc(C)o1` (configuration not stated): 3.
